According to ChEMBL document CHEMBL4480442, “Phloroglucinols with Immunosuppressive Activities from the Fruits of Eucalyptus globulus” (J Nat Prod, 2019):
Activity calls are given as the source filed them. The calls are words filed in the database; no cut-off is given here.

Assays:
[1] = […], ratio of CC50 for BALB/c mouse lymph node cells to IC50 for immunosuppressive activity in BALB/c mouse lymph node cells assessed as inhibition of concanavalin A stimulated T-cell proliferation
[2] = Immunosuppressive activity in BALB/c mouse lymph node cells assessed as inhibition of concanavalin A stimulated T-cell proliferation measured after 48 hrs by CCK8 assay; type: functional
[3] = Cytotoxicity against BALB/c mouse lymph node cells assessed as reduction in cell viability measured after 48 hrs by CCK8 assay; type: cell-based
[4] = species on record: Mus musculus; test: Immunosuppressive activity in concanavalin A stimulated BALB/c mouse lymph node cells assessed as increase in cytochrome c levels in cytoplasm at 1 to 20 uM measured after 48 hrs by Western blotting analysis; type: functional
Method in brief: (§1)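 Mouse […] cells, 2 × 10^6 cells/well, ConA (5 μg/mL) with compound at 1, 10, 20 μM for 48 h; cells washed with PBS, protein extracted and Western blotted; band densities quantified as Bax/Bcl-2 ratio and cytoplasmic/mitochondrial cytochrome c ratio; three independent experiments, means ± SEM.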

[5] = Immunosuppressive activity in concanavalin A stimulated BALB/c mouse lymph node cells assessed as induction of apoptosis by measuring viable cells at 10 uM measured after 48 hrs by Annexin-V/propidium iodide staining based flow cytometry (reference value: 99.7%); type: functional
[6] = species on record: Mus musculus; test: Immunosuppressive activity in BALB/c mouse lymph node cells assessed as inhibition of concanavalin A stimulated T-cell proliferation by measuring increase in LDH release at 1 to 20 uM; type: functional
[7] = species on record: Mus musculus; test: Immunosuppressive activity in concanavalin A stimulated BALB/c mouse lymph node cells assessed as caspase-3 activation at 1 to 20 uM measured after 48 hrs; type: functional
[8] = Immunosuppressive activity in concanavalin A stimulated BALB/c mouse lymph node cells assessed as induction of apoptosis by measuring late apoptotic cells at 20 uM measured after 48 hrs by Annexin-V/propidium iodide staining based flow cytometry (reference value: 0.2%); type: functional
[9] = Immunosuppressive activity in concanavalin A stimulated BALB/c mouse lymph node cells assessed as induction of apoptosis by measuring necrotic cells at 1 uM measured after 48 hrs by Annexin-V/propidium iodide staining based flow cytometry (reference value: 0%); type: functional
[10] = Immunosuppressive activity in concanavalin A stimulated BALB/c mouse lymph node cells assessed as induction of apoptosis by measuring viable cells at 1 uM measured after 48 hrs by Annexin-V/propidium iodide staining based flow cytometry (reference value: 99.7%); type: functional
[11] = Immunosuppressive activity in concanavalin A stimulated BALB/c mouse lymph node cells assessed as induction of apoptosis by measuring necrotic cells at 10 uM measured after 48 hrs by Annexin-V/propidium iodide staining based flow cytometry (reference value: 0%); type: functional
[12] = biological target: RAC-alpha serine/threonine-protein kinase (Mus musculus) (UniProt P31750); test: Inhibition of AKT phosphorylation in concanavalin A stimulated BALB/c mouse lymph node cells assessed as IFNgamma level at 20 uM measured after 48 hrs by ELISA (reference value: 575.9 +/- 8.2 pg/ml)
Sequence of RAC-alpha serine/threonine-protein kinase (Mus musculus) (P31750 whole entry): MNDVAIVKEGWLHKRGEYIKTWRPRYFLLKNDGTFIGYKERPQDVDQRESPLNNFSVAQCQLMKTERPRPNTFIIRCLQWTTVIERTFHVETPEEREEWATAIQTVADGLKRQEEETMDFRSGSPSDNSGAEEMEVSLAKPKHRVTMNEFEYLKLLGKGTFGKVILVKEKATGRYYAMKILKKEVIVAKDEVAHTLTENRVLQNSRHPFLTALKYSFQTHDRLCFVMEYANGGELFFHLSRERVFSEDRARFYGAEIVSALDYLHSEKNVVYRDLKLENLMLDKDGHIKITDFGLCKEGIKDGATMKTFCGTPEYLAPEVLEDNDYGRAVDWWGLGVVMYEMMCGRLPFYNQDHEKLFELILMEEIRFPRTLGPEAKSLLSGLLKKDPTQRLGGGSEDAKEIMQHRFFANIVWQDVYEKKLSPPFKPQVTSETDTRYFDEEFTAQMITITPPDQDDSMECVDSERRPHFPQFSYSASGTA

[13] = biological target: RAC-alpha serine/threonine-protein kinase (Mus musculus) (UniProt P31750); test: Inhibition of AKT phosphorylation in concanavalin A stimulated BALB/c mouse lymph node cells assessed as IFNgamma level at 1 uM measured after 48 hrs by ELISA (reference value: 575.9 +/- 8.2 pg/ml)
[14] = species on record: Mus musculus; test: Immunosuppressive activity in BALB/c mouse lymph node cells assessed as inhibition of concanavalin A stimulated T-cell proliferation at 1 to 20 uM measured after 48 hrs by CCK8 assay; type: functional
[15] = species on record: Mus musculus; test: Immunosuppressive activity in concanavalin A stimulated BALB/c mouse lymph node cells assessed as caspase-9 activation at 1 to 20 uM measured after 48 hrs; type: functional
[16] = Immunosuppressive activity in concanavalin A stimulated BALB/c mouse lymph node cells assessed as induction of apoptosis by measuring late apoptotic cells at 1 uM measured after 48 hrs by Annexin-V/propidium iodide staining based flow cytometry (reference value: 0.2%); type: functional
[17] = species on record: Mus musculus; test: Immunosuppressive activity in concanavalin A stimulated BALB/c mouse lymph node cells assessed as increase in ratio of Bax/Bcl2 level at 1 to 20 uM measured after 48 hrs by Western blotting analysis; type: functional; method in brief: as §1
[18] = biological target: RAC-alpha serine/threonine-protein kinase (Mus musculus) (UniProt P31750); test: Inhibition of AKT phosphorylation in concanavalin A stimulated BALB/c mouse lymph node cells assessed as IL4 level at 20 uM measured after 48 hrs by ELISA (reference value: 142.4 +/- 12.4 pg/ml)
Method in brief: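 ELISA for IL-4 or IFN-γ in culture medium: BALB/c […] cells, 2 × 10^6 cells/well, stimulated with ConA (5 μg/mL) with compound at 1, 10, 20 μM for 48 h; absorbance at 450 nm; means ± SEM of three independent experiments.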

[19] = Immunosuppressive activity in concanavalin A stimulated BALB/c mouse lymph node cells assessed as induction of apoptosis by measuring early apoptotic cells at 10 uM measured after 48 hrs by Annexin-V/propidium iodide staining based flow cytometry (reference value: 0.1%); type: functional
[20] = biological target: RAC-alpha serine/threonine-protein kinase (Mus musculus) (UniProt P31750); test: Inhibition of AKT phosphorylation in concanavalin A stimulated BALB/c mouse lymph node cells at 20 uM measured after 48 hrs by Western blotting analysis
[21] = Immunosuppressive activity in concanavalin A stimulated BALB/c mouse lymph node cells assessed as induction of apoptosis by measuring early apoptotic cells at 1 uM measured after 48 hrs by Annexin-V/propidium iodide staining based flow cytometry (reference value: 0.1%); type: functional
[22] = Immunosuppressive activity in concanavalin A stimulated BALB/c mouse lymph node cells assessed as induction of apoptosis by measuring early apoptotic cells at 20 uM measured after 48 hrs by Annexin-V/propidium iodide staining based flow cytometry (reference value: 0.1%); type: functional
[23] = Immunosuppressive activity in concanavalin A stimulated BALB/c mouse lymph node cells assessed as induction of apoptosis by measuring necrotic cells at 20 uM measured after 48 hrs by Annexin-V/propidium iodide staining based flow cytometry (reference value: 0%); type: functional
[24] = Immunosuppressive activity in concanavalin A stimulated BALB/c mouse lymph node cells assessed as induction of apoptosis by measuring viable cells at 20 uM measured after 48 hrs by Annexin-V/propidium iodide staining based flow cytometry (reference value: 99.7%); type: functional
[25] = biological target: RAC-alpha serine/threonine-protein kinase (Mus musculus) (UniProt P31750); test: Inhibition of AKT phosphorylation in concanavalin A stimulated BALB/c mouse lymph node cells assessed as IL4 level at 1 uM measured after 48 hrs by ELISA (reference value: 142.4 +/- 12.4 pg/ml)
[26] = biological target: RAC-alpha serine/threonine-protein kinase (Mus musculus) (UniProt P31750); test: Inhibition of AKT phosphorylation in concanavalin A stimulated BALB/c mouse lymph node cells assessed as IL4 level at 10 uM measured after 48 hrs by ELISA (reference value: 142.4 +/- 12.4 pg/ml)
[27] = Immunosuppressive activity in concanavalin A stimulated BALB/c mouse lymph node cells assessed as induction of apoptosis by measuring late apoptotic cells at 10 uM measured after 48 hrs by Annexin-V/propidium iodide staining based flow cytometry (reference value: 0.2%); type: functional

Compound: CO[C@]1(C)CC[C@@H]2[C@H]([C@H]3[C@H]1CC[C@]3(C)[C@H](CC(C)C)c1c(O)c(C=O)c(O)c(C=O)c1O)C2(C)C
- Ratio CC50/IC50 [1]: 15.7
- IC50 [2]: 35.8 µM
- CC50 at 48 h [3]: 562 µM

Compound: CC(C)C[C@H]1c2c(O)c(C=O)c(O)c(C=O)c2O[C@]2(C)C=C[C@@](O)(C(C)C)CC12 (stereo partly specified)
- Activity [4]: Active
- Activity [5]: 32.3%
- Activity [6]: Active
- Activity [7]: Active
- Ratio CC50/IC50 [1]: 56.3
- Activity [8]: 31.7%
- Activity [9]: 9.1%
- Activity [10]: 47.5%
- Activity [11]: 5.7%
- IC50 [2]: 11.8 µM
- CC50 at 48 h [3]: 664 µM
- Activity [12]: 52.5 pg/mL
- Activity [13]: 347 pg/mL
- Activity [14]: Active
- Activity [15]: Active
- Activity [16]: 18.3%
- Activity [17]: Active
- Activity [18]: 68.9 pg/mL
- Activity [19]: 42.7%
- inhibition [20]: Active
- Activity [21]: 25.1%
- Activity [22]: 63.1%
- Activity [23]: 1%
- Activity [24]: 4.2%
- Activity [25]: 118 pg/mL
- Activity [26]: 99.7 pg/mL
- Activity [27]: 19.3%

Compound: C/C1=C/[C@H]2[C@@H](CC[C@]3(C)Oc4c(C=O)c(O)c(C=O)c(O)c4[C@@H](CC(C)C)C3CC1)C2(C)C (stereo partly specified)
- Ratio CC50/IC50 [1]: 4.6
- IC50 [2]: 129 µM
- CC50 at 48 h [3]: 600 µM

Compound: CC(C)C[C@@H](c1c(O)c(C=O)c(O)c(C=O)c1O)[C@@]1(C)C=C2C(C)CC[C@H](C(C)(C)O)C2CC1 (stereo partly specified)
- Ratio CC50/IC50 [1]: 14.5
- IC50 [2]: 41.2 µM
- CC50 at 48 h [3]: 596 µM

Compound: CC(C)C[C@H](c1c(O)c(C=O)c(O)c(C=O)c1O)[C@@]1(C)CC[C@@H]2[C@@H]1[C@H]1[C@@H](CC[C@@]2(C)O)C1(C)C [MACROCARPAL B]
- Ratio CC50/IC50 [1]: 18.4
- IC50 [2]: 31.2 µM
- CC50 at 48 h [3]: 570 µM

Compound: CC(C)C[C@H](c1c(O)c(C=O)c(O)c(C=O)c1O)[C@@]1(C)CC[C@@H]2[C@@H]1[C@H]1[C@@H](CC[C@]2(C)O)C1(C)C
- Ratio CC50/IC50 [1]: 22.7
- IC50 [2]: 26.3 µM
- CC50 at 48 h [3]: 597 µM

Compound: CC(C)C[C@@H](c1c(O)c(C=O)c(O)c(C=O)c1O)[C@@]1(C)CC[C@@H]2[C@@H]1[C@H]1[C@@H](CC[C@@]2(C)O)C1(C)C [MACROCARPAL A]
- Ratio CC50/IC50 [1]: 29.2
- IC50 [2]: 20.4 µM
- CC50 at 48 h [3]: 597 µM

Compound: COc1c(C)c(O)c(C)c(O)c1C(=O)CC(C)C
- Ratio CC50/IC50 [1]: 5
- IC50 [2]: 133 µM
- CC50 at 48 h [3]: 670 µM

Compound: CC(C)CC(=O)c1c(O)c(C=O)c(O)c(C[C@@]2(C)CCC3C2[C@H]2[C@@H](CC[C@@]3(C)O)C2(C)C)c1O (stereo partly specified)
- Ratio CC50/IC50 [1]: 30.5
- IC50 [2]: 18.2 µM
- CC50 at 48 h [3]: 554 µM
